# The source made the active and inactive calls.
# Legend:
# Schistosoma mansoni [1] = assay: Antischistosomal activity against schistosomula of Schistosoma mansoni assessed as effect on parasite phenotype by throughput high content image analysis; assay type: functional, organism-based
# Method in brief: (§1)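 Puerto Rican (NMRI) strain cercariae were mechanically transformed to schistosomula. About 120 larvae were co-cultured with compound for 72 hr at 37 °C, 5% CO2, at 0.625% DMSO final. Controls were DMSO and auranofin. Motility and phenotype were scored by automated image analysis, with a hit threshold of ≤-0.15 (phenotype) and ≤-0.35 (motility) in ≥70% of larvae. Runs were in duplicate, and IC50 was estimated from dose-response curves.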
# Schistosoma mansoni [2] = assay: Antischistosomal activity against schistosomula of Schistosoma mansoni assessed as effect on parasite motility by throughput high content image analysis; assay type: functional, organism-based; method in brief: as §1
# [3] = Cytotoxicity against human HepG2 cells after 24 hrs by MTT assay; assay type: cell-based
# Method in brief: (§2)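 Cells were grown to about 80% confluence (HepG2 in BME, MDBK in EMEM, each with 10% FBS). They were seeded at 2.5 x10^4 per well and rested 24 hr, then exposed 24 hr to compound at 100–0.01 µM (1.25% DMSO). Controls were DMSO and 1% Triton X-100. Viability was read by MTT, and CC50 came from dose-response curves run in triplicate.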
# [4] = Cytotoxicity against MDBK cells after 24 hrs by MTT assay; assay type: cell-based, Bos taurus; conditions: cattle; method in brief: as §2
# [5] = Selectivity index, ratio of IC50 for human HepG2 cells to IC50 for antischistosomal activity against schistosomula of Schistosoma mansoni assessed as effect on parasite phenotype; assay type: toxicity; conditions: read-out: Ratio IC50
# Method in brief: (§3)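 Selectivity index was calculated as the CC50 from the HepG2 or MDBK MTT assay divided by the schistosomula phenotype or motility IC50 from the 72 hr image-based screen.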
# [6] = Selectivity index, ratio of IC50 for human HepG2 cells to IC50 for antischistosomal activity against schistosomula of Schistosoma mansoni assessed as effect on parasite motility; assay type: toxicity; conditions: read-out: Ratio IC50; method in brief: as §3
# Schistosoma mansoni [7] = assay: Antischistosomal activity against adult stage of Schistosoma mansoni assessed as effect on parasite motility after 72 hrs by microscopic method; assay type: functional, organism-based
# Method in brief: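 Mice were infected percutaneously with 200 cercariae, and adults were recovered by portal perfusion at seven weeks. Three worm pairs per well in modified DMEM with 10% FCS were given compound at 50, 25, 12.5 and 6.25 µM final (0.3% DMSO) for 72 hr at 37 °C, 5% CO2. Controls were DMSO and auranofin. Worms were scored manually by microscopy at 24, 48 and 72 hr. Experiments were run in duplicate.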
# Schistosoma mansoni [8] = assay: Antischistosomal activity against schistosomula of Schistosoma mansoni at 25 uM by throughput high content image analysis; assay type: functional, organism-based; method in brief: as §1
# [9] = Selectivity index, ratio of IC50 for MDBK cells to IC50 for antischistosomal activity against schistosomula of Schistosoma mansoni assessed as effect on parasite phenotype; assay type: toxicity; conditions: cattle, read-out: Ratio IC50; method in brief: as §3
# [10] = Selectivity index, ratio of IC50 for MDBK cells to IC50 for antischistosomal activity against schistosomula of Schistosoma mansoni assessed as effect on parasite motility; assay type: toxicity; conditions: cattle, read-out: Ratio IC50; method in brief: as §3
# Fasciola hepatica [11] = assay: Antifasciola activity against newly excysted juveline stage of Fasciola hepatica Italian assessed as effect on parasite phenotype after 72 hrs; assay type: functional, organism-based
# Method in brief: (§4)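 NEJs came from Italian-strain metacercariae, excysted either by pepsin/HCl or by needle rupture, then 1 hr in sodium tauroglycocholate. They were plated at 25 per well in RPMI-1640 with 1% FCS. Screening was at 25 and 12.5 µM, then titration from 10 to 0.625 µM (0.16% DMSO). Controls were DMSO and 10 µM triclabendazole. Motility and phenotype were scored at 72 hr, with IC50 from dose-response curves.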
# Fasciola hepatica [12] = assay: Antifasciola activity against newly excysted juveline stage of Fasciola hepatica Italian assessed as effect on parasite motility after 72 hrs; assay type: functional, organism-based; method in brief: as §4
# [13] = Selectivity index, ratio of IC50 for human HepG2 cells to IC50 for newly excysted juveline stage of Fasciola hepatica Italian assessed as effect on parasite phenotype; assay type: toxicity; conditions: read-out: Ratio IC50
# Method in brief: (§5)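 Selectivity index was calculated as the CC50 from the HepG2 or MDBK MTT assay divided by the F. hepatica NEJ phenotype or motility IC50 from the 72 hr manual scoring assay.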
# [14] = Selectivity index, ratio of IC50 for human HepG2 cells to IC50 for newly excysted juveline stage of Fasciola hepatica Italian assessed as effect on parasite motility; assay type: toxicity; conditions: read-out: Ratio IC50; method in brief: as §5
# [15] = Selectivity index, ratio of IC50 for MDBK cells to IC50 for newly excysted juveline stage of Fasciola hepatica Italian assessed as effect on parasite phenotype; assay type: toxicity; conditions: cattle, read-out: Ratio IC50; method in brief: as §5
# [16] = Selectivity index, ratio of IC50 for MDBK cells to IC50 for newly excysted juveline stage of Fasciola hepatica Italian assessed as effect on parasite motility; assay type: toxicity; conditions: cattle, read-out: Ratio IC50; method in brief: as §5
# Fasciola hepatica [17] = assay: Antifasciola activity against immature stage of Fasciola hepatica Italian assessed as effect on parasite motility after 72 hrs; assay type: functional, organism-based
# Fasciola hepatica [18] = assay: Antifasciola activity against adult stage of Fasciola hepatica Italian assessed as effect on parasite motility after 72 hrs; assay type: functional, organism-based
SMILES,IC50 (Schistosoma mansoni [1]),IC50 (Schistosoma mansoni [2]),CC50 at 24 h [3],CC50 at 24 h [4],also measured
CC1(C)CCC[C@]2(C)c3ccc(O)cc3C(=O)C[C@@H]12 (relative stereo),28 µM,21.9 µM,65.1 µM,> 100 µM,selectivity ratio [5]: 2.3; selectivity ratio [6]: 3
CC1(C)CCC[C@]2(C)c3ccccc3C(=O)C(=O)[C@H]12 (relative stereo),25 µM,13 µM,> 100 µM,> 100 µM,IC50 (Schistosoma mansoni [7]): > 50 µM; Activity (Schistosoma mansoni [8]): Active
CC(C)c1cc2c(cc1O)C(=O)C[C@H]1C(C)(C)CCC[C@]21C,21.9 µM,26.2 µM,80 µM,63.8 µM,selectivity ratio [5]: 3.7; selectivity ratio [6]: 3.1; selectivity ratio [9]: 2.9; selectivity ratio [10]: 2.4; IC50 (Fasciola hepatica [11]): 16.8 µM; IC50 (Fasciola hepatica [12]): 13.1 µM; selectivity ratio [13]: 4.8; selectivity ratio [14]: 6.1; selectivity ratio [15]: 3.8; selectivity ratio [16]: 4.9
COc1ccc2c(c1)C(=O)C(=O)[C@@H]1C(C)(C)CCC[C@]21C (relative stereo),22.9 µM,6.4 µM,84.9 µM,> 100 µM,IC50 (Schistosoma mansoni [7]): > 50 µM; Activity (Schistosoma mansoni [8]): Active; selectivity ratio [5]: 3.7; selectivity ratio [6]: 13.2
COc1cc(CC(O)C2=C(C)CCCC2(C)C)cc(OC)c1OC (centres undefined),43.8 µM,43.6 µM,> 100 µM,> 100 µM,
COc1cccc(CC(O)C2=C(C)CCCC2(C)C)c1 (centres undefined),39.9 µM,23.5 µM,> 100 µM,> 100 µM,
COc1ccc2c(c1)C(=O)C[C@H]1C(C)(C)CCC[C@]21C (relative stereo),28.6 µM,17.6 µM,> 100 µM,> 100 µM,
CC(C)=CCC/C(C)=C/CCc1ccccc1,43.8 µM,43.8 µM,> 100 µM,> 100 µM,
CC1=C(C(=O)Cc2ccc(C(C)(C)C)cc2)C(C)(C)CCC1,28 µM,18.9 µM,> 100 µM,> 100 µM,
CC1(C)CCC[C@]2(C)c3ccccc3C(=O)C[C@@H]12 (relative stereo),39.5 µM,14.7 µM,84.2 µM,> 100 µM,selectivity ratio [5]: 2.1; selectivity ratio [6]: 5.7
COc1ccc2c(c1)[C@@]1(C)CCCC(C)(C)[C@@H]1CC2=O (relative stereo),14.2 µM,10.3 µM,33.1 µM,70.6 µM,IC50 (Schistosoma mansoni [7]): > 50 µM; Activity (Schistosoma mansoni [8]): Active; selectivity ratio [5]: 2.3; selectivity ratio [6]: 3.2; selectivity ratio [9]: 5; selectivity ratio [10]: 6.9; IC50 (Fasciola hepatica [11]): 9.9 µM; IC50 (Fasciola hepatica [12]): 8.4 µM; IC50 (Fasciola hepatica [17]): 14.6 µM; IC50 (Fasciola hepatica [18]): 39.9 µM; selectivity ratio [13]: 3.3; selectivity ratio [14]: 3.9; selectivity ratio [15]: 7.1; selectivity ratio [16]: 8.3
CC1=C(C(O)Cc2ccccc2)C(C)(C)CCC1 (centres undefined),43.6 µM,21.5 µM,> 100 µM,> 100 µM,
CC1=C(C(=O)Cc2ccc(C(C)C)cc2)C(C)(C)CCC1,25.4 µM,18.2 µM,71.7 µM,> 100 µM,IC50 (Schistosoma mansoni [7]): > 50 µM; Activity (Schistosoma mansoni [8]): Active; selectivity ratio [5]: 2.8; selectivity ratio [6]: 3.9
CC1=C(C(=O)Cc2ccccc2)C(C)(C)CCC1,43.8 µM,26 µM,> 100 µM,> 100 µM,
COc1ccc(CC(O)C2=C(C)CCCC2(C)C)cc1 (centres undefined),42.5 µM,26.4 µM,> 100 µM,> 100 µM,
COc1cc(CC(=O)C2=C(C)CCCC2(C)C)cc(OC)c1OC,43.7 µM,27.2 µM,> 100 µM,> 100 µM,
COc1cccc(CC(=O)C2=C(C)CCCC2(C)C)c1,41.4 µM,28.1 µM,> 100 µM,> 100 µM,
CC1=C(C(O)Cc2ccc(C(C)(C)C)cc2)C(C)(C)CCC1 (centres undefined),40.2 µM,25.6 µM,> 100 µM,> 100 µM,
COc1ccc(CC(=O)C2=C(C)CCCC2(C)C)cc1,25.3 µM,19.1 µM,> 100 µM,91.1 µM,IC50 (Schistosoma mansoni [7]): > 50 µM; Activity (Schistosoma mansoni [8]): Active; selectivity ratio [9]: 3.6; selectivity ratio [10]: 4.8
CC1=C(C(O)Cc2ccc(C(C)C)cc2)C(C)(C)CCC1 (centres undefined),39.9 µM,27.3 µM,> 100 µM,> 100 µM,
COc1ccc2c(c1)[C@@]1(C)CCCC(C)(C)[C@H]1C(=O)C2=O (relative stereo),43.7 µM,26.5 µM,> 100 µM,> 100 µM,
COc1cccc(CC/C=C(\C)CCC=C(C)C)c1,43.9 µM,27.1 µM,> 100 µM,> 100 µM,
COc1ccc2c(c1)[C@@]1(C)CCCC(C)(C)[C@@H]1CC2 (relative stereo),44.1 µM,26.6 µM,> 100 µM,> 100 µM,
COc1ccc(CC/C=C(\C)CCC=C(C)C)cc1,39.4 µM,40.1 µM,> 100 µM,> 100 µM,
COc1ccc2c(c1)CC[C@H]1C(C)(C)CCC[C@]21C (relative stereo),43.4 µM,27.9 µM,89 µM,> 100 µM,selectivity ratio [5]: 2.1; selectivity ratio [6]: 3.3
